Assay results taken from ChEMBL document CHEMBL1145922, “1,2-benzisoxazole phosphorodiamidates as novel anticancer prodrugs requiring bioreductive activation” (J Med Chem, 2003).

What was measured:
Type in all cases: functional
Rattus norvegicus [1] = species: Rattus norvegicus; test: Percent formation of compound upon incubation of 15 with phenobarbit-induced rat liver microsomal fraction in hypoxic condition in presence of pCMBA at a concentration of 4 mM
Method in brief: (§1)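 Phenobarbital-induced rat liver microsomes; inhibitors SKF-525A (in methanol) or pCMBA (in DMF) at 0–4 mM final. pCMBA preincubated 30 min before NADPH; SKF-525A incubated 15 min with microsomes and NADPH. Hypoxic samples nitrogen-purged. Substrate 2.5 mM added, 30 min at 37 °C. Ketone metabolite by HPLC at 254 nm as percent of substrate; % inhibition relative to no inhibitor. Mean of two experiments.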

Rattus norvegicus [2] = species: Rattus norvegicus; test: Percent formation of compound upon incubation of 15 with phenobarbit-induced rat liver microsomal fraction in oxic condition in presence of SKF-525A at a concentration of 0 mM; method in brief: as §1
Rattus norvegicus [3] = species: Rattus norvegicus; test: Tested for formation of compound upon incubation of compound 15 for 30 minutes with rat liver subcellular fractions in oxic condition in the presence of NADPH
Method in brief: (§2)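 Phenobarbital-induced rat liver S-9 fraction (2 mL) with 5 mM cofactor (NADPH, NADH, benzaldehyde or 2-hydroxypyrimidine), substrate 2.5 mM final, added in methanol/water 50:50; aerobic, 30 min at 37 °C. Quenched with ice-cold methanol, proteins spun down, supernatant analysed by reverse-phase C-18 HPLC, UV 254 nm; ketone metabolite given as percent of equimolar substrate; three experiments.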

Rattus norvegicus [4] = species: Rattus norvegicus; test: Percent formation of compound upon incubation of 15 with phenobarbit-induced rat liver microsomal fraction in oxic condition in presence of SKF-525A at a concentration of 4 mM; method in brief: as §1
Rattus norvegicus [5] = species: Rattus norvegicus; test: Percent formation of compound upon incubation of 15 with phenobarbit-induced rat liver microsomal fraction in oxic condition in presence of pCMBA at a concentration of 1 mM; method in brief: as §1
Rattus norvegicus [6] = species: Rattus norvegicus; test: Percent inhibition of formation of compound upon incubation of 15 with phenobarbit-induced rat liver microsomal fraction in oxic condition in presence of SKF-525A at a concentration of 2 mM; method in brief: as §1
Rattus norvegicus [7] = species: Rattus norvegicus; test: Tested for formation of compound upon incubation of compound 15 for 30 minutes with rat liver cystolic fractions in hypoxic condition in the absence of cofactor
Method in brief: (§3)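 Phenobarbital-induced rat liver S-9, microsomal or cytosolic fraction with 5 mM cofactor (NADPH, NADH, benzaldehyde or 2-hydroxypyrimidine) or none. Substrate 2.5 mM final, added from methanol/water 50:50. Hypoxic vials purged with nitrogen 15–20 min. 30 min at 37 °C, quenched with ice-cold methanol. Ketone metabolite by HPLC at 254 nm as percent of equimolar substrate.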

Rattus norvegicus [8] = species: Rattus norvegicus; test: Tested for formation of compound upon incubation of compound 15 for 30 minutes with rat liver cystolic fractions in oxic condition in the presence of NADPH; method in brief: as §3
Rattus norvegicus [9] = species: Rattus norvegicus; test: Tested for formation of compound upon incubation of compound 15 for 30 minutes with rat liver microsomal fractions in hypoxic condition in the absence of cofactor; method in brief: as §3
Rattus norvegicus [10] = species: Rattus norvegicus; test: Percent formation of compound upon incubation of 15 with phenobarbit-induced rat liver microsomal fraction in hypoxic condition in presence of SKF-525A at a concentration of 1 mM; method in brief: as §1
Rattus norvegicus [11] = species: Rattus norvegicus; test: Percent formation of compound upon incubation of 15 with phenobarbit-induced rat liver microsomal fraction in hypoxic condition in presence of SKF-525A at a concentration of 2 mM; method in brief: as §1
Rattus norvegicus [12] = species: Rattus norvegicus; test: Percent formation of compound upon incubation of 15 with phenobarbit-induced rat liver microsomal fraction in hypoxic condition in presence of pCMBA at a concentration of 1 mM; method in brief: as §1
Rattus norvegicus [13] = species: Rattus norvegicus; test: Tested for formation of compound upon incubation of compound 15 for 30 minutes with rat liver subcellular fractions in oxic condition in the presence of benzaldehyde; method in brief: as §2
Rattus norvegicus [14] = species: Rattus norvegicus; test: Tested for formation of compound upon incubation of compound 15 for 30 minutes with uninduced rat liver S-9 fractions in hypoxic condition in the presence of NADPH
Method in brief: (§4)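 Uninduced rat liver S-9 (22.5 mg/mL protein, 2 mL) with 5 mM NADPH or no cofactor, substrate 2.5 mM final; hypoxic samples nitrogen-purged 15–20 min in septum-sealed vials, else aerobic; 30 min at 37 °C. Methanol quench, centrifugation, C-18 HPLC with UV 254 nm; metabolite as percent of equimolar substrate. NADPH runs three experiments, no-cofactor runs two.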

Rattus norvegicus [15] = species: Rattus norvegicus; test: Tested for formation of compound upon incubation of compound 15 for 30 minutes with uninduced rat liver S-9 fractions in oxic condition in the absence of cofactor; method in brief: as §4
Rattus norvegicus [16] = species: Rattus norvegicus; test: Tested for formation of compound upon incubation of compound 15 for 30 minutes with uninduced rat liver S-9 fractions in oxic condition in the presence of NADPH; method in brief: as §4
Rattus norvegicus [17] = species: Rattus norvegicus; test: Percent formation of compound upon incubation of 15 with phenobarbit-induced rat liver microsomal fraction in hypoxic condition in presence of SKF-525A at a concentration of 0 mM; method in brief: as §1
Rattus norvegicus [18] = species: Rattus norvegicus; test: Tested for formation of compound upon incubation of compound 15 for 30 minutes with rat liver subcellular fractions in oxic condition in the absence of cofactor; method in brief: as §3
Rattus norvegicus [19] = species: Rattus norvegicus; test: Tested for formation of compound upon incubation of compound 15 for 30 minutes with rat liver microsomal fractions in oxic condition in the absence of cofactor; method in brief: as §3
Rattus norvegicus [20] = species: Rattus norvegicus; test: Tested for formation of compound upon incubation of compound 15 for 30 minutes with rat liver subcellular fractions in hypoxic condition in the absence of cofactor; method in brief: as §3
Rattus norvegicus [21] = species: Rattus norvegicus; test: Tested for formation of compound upon incubation of compound 15 for 30 minutes with rat liver subcellular fractions in hypoxic condition in the presence of 2-hydroxypyrimidine; method in brief: as §3
Rattus norvegicus [22] = species: Rattus norvegicus; test: Tested for formation of compound upon incubation of compound 15 for 30 minutes with rat liver subcellular fractions in hypoxic condition in the presence of NADPH; method in brief: as §3
Rattus norvegicus [23] = species: Rattus norvegicus; test: Percent inhibition of formation of compound upon incubation of 15 with phenobarbit-induced rat liver microsomal fraction in hypoxic condition in presence of pCMBA at a concentration of 0 mM; method in brief: as §1
Rattus norvegicus [24] = species: Rattus norvegicus; test: Percent inhibition of formation of compound upon incubation of 15 with phenobarbit-induced rat liver microsomal fraction in oxic condition in presence of pCMBA at a concentration of 0 mM; method in brief: as §1
Rattus norvegicus [25] = species: Rattus norvegicus; test: Percent inhibition of formation of compound upon incubation of 15 with phenobarbit-induced rat liver microsomal fraction in oxic condition in presence of pCMBA at a concentration of 1 mM; method in brief: as §1
Rattus norvegicus [26] = species: Rattus norvegicus; test: Percent inhibition of formation of compound upon incubation of 15 with phenobarbit-induced rat liver microsomal fraction in hypoxic condition in presence of SKF-525A at a concentration of 0 mM; method in brief: as §1
Rattus norvegicus [27] = species: Rattus norvegicus; test: Percent inhibition of formation of compound upon incubation of 15 with phenobarbit-induced rat liver microsomal fraction in oxic condition in presence of SKF-525A at a concentration of 0 mM; method in brief: as §1
Rattus norvegicus [28] = species: Rattus norvegicus; test: Percent inhibition of formation of compound upon incubation of 15 with phenobarbit-induced rat liver microsomal fraction in oxic condition in presence of SKF-525A at a concentration of 1 mM; method in brief: as §1
Rattus norvegicus [29] = species: Rattus norvegicus; test: Percent formation of compound upon incubation of 15 for 60 minutes with rat P450 reductase microsomes in hypoxic condition in presence of NADPAH
Method in brief: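 Human or rat P450 reductase microsomes at 1 mg/mL protein, substrate 0.25 mM and cofactor 0.5 mM; pCMBA 2 mM where stated. Anaerobic samples purged with nitrogen 15–20 min in septum-sealed vials. 60 min at 37 °C, stopped with ice-cold methanol. Ketone metabolite quantified by HPLC (C-18, methanol/water 50:50, UV 254 nm) as percent of equimolar substrate. Mean of two experiments.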

CCC(=O)c1ccccc1O
Formation (Rattus norvegicus [1]): 0.5%
Formation (Rattus norvegicus [2]): 44.9%
Formation (Rattus norvegicus [3]): 80.9%
Formation (Rattus norvegicus [4]): 26.9%
Formation (Rattus norvegicus [5]): 0.5%
inhibition (Rattus norvegicus [6]): 14%
Formation (Rattus norvegicus [7]): 1.4%
Formation (Rattus norvegicus [8]): 0.7%
Formation (Rattus norvegicus [9]): 0.4%
Formation (Rattus norvegicus [10]): 54.6%
Formation (Rattus norvegicus [11]): 50.3%
Formation (Rattus norvegicus [12]): 0.7%
Formation (Rattus norvegicus [13]): 0.7%
Formation (Rattus norvegicus [14]): 9.4%
Formation (Rattus norvegicus [15]): 1.6%
Formation (Rattus norvegicus [16]): 9.1%
Formation (Rattus norvegicus [17]): 70.8%
Formation (Rattus norvegicus [18]): 0.5%
Formation (Rattus norvegicus [19]): 0.6%
Formation (Rattus norvegicus [20]): 2.2%
Formation (Rattus norvegicus [21]): 0.5%
Formation (Rattus norvegicus [22]): 88.5%
inhibition (Rattus norvegicus [23]): 0%
inhibition (Rattus norvegicus [24]): 0%
inhibition (Rattus norvegicus [25]): 99%
inhibition (Rattus norvegicus [26]): 0%
inhibition (Rattus norvegicus [27]): 0%
inhibition (Rattus norvegicus [28]): 18%
Formation (Rattus norvegicus [29]): 1.7%
